From ChEMBL document CHEMBL4049400, “Aldehyde Oxidase Mediated Metabolism in Drug-like Molecules: A Combined Computational and Experimental Study” (J Med Chem, 2017)

Tests used:
Aldehyde oxidase [1] = biological target: T1, Aldehyde oxidase (Homo sapiens, UniProt Q06278); experiment: Drug metabolism in human liver cytosol assessed as as AOX-mediated quinolone group metabolism at 10 uM after 30 mins by UPLC/Q-TOF MS analysis; assay type: ADME; settings: 0.5 h
T1 sequence (Q06278 whole entry): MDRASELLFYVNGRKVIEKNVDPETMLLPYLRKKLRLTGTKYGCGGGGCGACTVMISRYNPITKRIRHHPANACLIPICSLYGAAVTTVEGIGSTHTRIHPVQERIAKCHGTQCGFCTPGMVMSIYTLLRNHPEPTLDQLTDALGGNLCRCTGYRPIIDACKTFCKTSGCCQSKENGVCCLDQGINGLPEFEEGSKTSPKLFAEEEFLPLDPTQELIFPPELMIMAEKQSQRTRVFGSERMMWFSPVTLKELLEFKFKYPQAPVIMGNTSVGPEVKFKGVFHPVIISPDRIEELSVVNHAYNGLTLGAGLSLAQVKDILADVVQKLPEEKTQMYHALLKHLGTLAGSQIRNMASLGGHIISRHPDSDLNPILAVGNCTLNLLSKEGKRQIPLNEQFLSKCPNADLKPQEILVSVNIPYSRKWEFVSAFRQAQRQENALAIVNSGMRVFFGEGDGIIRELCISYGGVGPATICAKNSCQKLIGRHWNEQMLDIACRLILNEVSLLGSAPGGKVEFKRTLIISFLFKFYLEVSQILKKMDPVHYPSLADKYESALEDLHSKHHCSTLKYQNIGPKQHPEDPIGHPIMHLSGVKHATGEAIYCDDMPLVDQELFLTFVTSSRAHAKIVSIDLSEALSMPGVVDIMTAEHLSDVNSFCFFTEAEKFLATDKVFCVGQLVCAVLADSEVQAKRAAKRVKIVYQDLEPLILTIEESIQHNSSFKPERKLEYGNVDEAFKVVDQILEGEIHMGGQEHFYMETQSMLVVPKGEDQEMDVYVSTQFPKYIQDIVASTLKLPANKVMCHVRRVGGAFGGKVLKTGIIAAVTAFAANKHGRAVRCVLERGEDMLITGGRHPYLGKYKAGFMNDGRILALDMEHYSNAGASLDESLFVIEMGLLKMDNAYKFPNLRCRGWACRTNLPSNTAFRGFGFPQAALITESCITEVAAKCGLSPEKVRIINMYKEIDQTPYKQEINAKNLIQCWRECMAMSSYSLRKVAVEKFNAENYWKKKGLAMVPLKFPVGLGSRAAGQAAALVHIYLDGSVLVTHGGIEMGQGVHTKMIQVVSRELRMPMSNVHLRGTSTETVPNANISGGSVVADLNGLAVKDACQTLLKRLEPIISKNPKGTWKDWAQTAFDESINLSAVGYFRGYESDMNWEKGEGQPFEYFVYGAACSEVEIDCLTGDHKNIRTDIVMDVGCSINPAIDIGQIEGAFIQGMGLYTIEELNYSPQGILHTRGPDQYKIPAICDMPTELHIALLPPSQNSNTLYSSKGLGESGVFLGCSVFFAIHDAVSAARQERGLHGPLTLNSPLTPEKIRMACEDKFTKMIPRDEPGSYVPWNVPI
Procedure, shortened: (§1)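 Pooled human liver cytosol, 0.5 mg/mL protein, in 100 mM potassium phosphate pH 7.4; 3 min preincubation at 37 °C, then 10 μM substrate (final; DMSO 0.1% v/v). Quenched after 30 min with equal volume ice-cold acetonitrile, centrifuged, supernatant run by UPLC/Q-TOF MS in positive ion mode. Controls without substrate or with inactivated enzyme; duplicate incubations.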

Aldehyde oxidase [2] = biological target: T1, Aldehyde oxidase; experiment: Drug metabolism in human liver cytosol assessed as AOX-mediated oxidative metabolite formation by measuring decrease in the liquid chromatography-mass spectrometry peak at 10 uM after 30 min by UPLC/Q-TOF MS analysis; assay type: ADME; settings: 0.5 h; procedure, shortened: as §1
[3] = Retention time of the compound by UPLC/Q-TOF MS analysis
Procedure, shortened: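 HSS T3 column (1.8 μm, 100 × 2.1 mm) at 45 °C, 0.4 mL/min. Mobile phase: 5 mM ammonium acetate with 0.1% formic acid (A) and acetonitrile (B). Gradient 10% B for 1 min, to 65% B over 6 min, to 99% B over 0.5 min, held 1.5 min, back to 10% B. Positive-ion Q-TOF detection, m/z 80–1000.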

Aldehyde oxidase [4] = biological target: T1, Aldehyde oxidase; experiment: (§2) Drug metabolism in human liver cytosol assessed as AOX-mediated 2-fluoro-N-methyl-4-(3-oxo-7-(quinolin-7-ylmethyl)-3,4-dihydroimidazo[1,2-b][1,2,4]triazin-2-yl)benzamide metabolite formation by measuring LC-MS peak area of the metabolite at 10 uM after 30 min by UPLC/Q-TOF MS analysis; assay type: ADME; settings: 0.5 h; procedure, shortened: as §1
Aldehyde oxidase [5] = biological target: T1, Aldehyde oxidase; experiment: Drug level in human liver cytosol treated with capmatinib assessed as AOX-mediated metabolite formation at 10 uM after 30 min by UPLC/Q-TOF MS analysis; assay type: ADME; settings: 0.5 h; procedure, shortened: as §1
Aldehyde oxidase [6] = biological target: T1, Aldehyde oxidase; experiment: as §2, with “mins in presence of menadione” for “min”; assay type: ADME; settings: 0.5 h
Procedure, shortened: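 Human liver cytosol (0.5 mg/mL protein) in 100 mM phosphate buffer preincubated 10 min at 37 °C with 100 μM menadione (DMSO 0.2% v/v final), then 10 μM substrate (final) added. Stopped at 30 min with equal volume ice-cold acetonitrile; metabolites detected by UPLC/Q-TOF MS. Inhibitor-free controls run alongside; duplicate incubations.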

OCCn1cc(-c2cnc3nnn(Cc4ccc5ncccc5c4)c3n2)cn1 [PF-04217903]
Drug metabolism (Aldehyde oxidase [1]): Metabolite_Detected
Drug metabolism (Aldehyde oxidase [2]): Metabolite_Detected

CNC(=O)c1ccc(-c2cnc3ncc(Cc4ccc5ncccc5c4)n3n2)cc1F [CAPMATINIB]
Drug metabolism (Aldehyde oxidase [2]): Metabolite_Detected

CNC(=O)c1ccc(-c2nn3c(Cc4ccc5ncccc5c4)cnc3[nH]c2=O)cc1F
Retention time [3]: 3.63 min
Drug metabolism (Aldehyde oxidase [4]): 136000
Drug metabolism (Aldehyde oxidase [5]): Metabolite_Detected
Drug metabolism (Aldehyde oxidase [6]): 3220

Cn1cc(-c2ccc3ncc(Cc4ccc5ncccc5c4)n3n2)cn1
Drug metabolism (Aldehyde oxidase [2]): Metabolite_Detected

Cn1cc(-c2ccc3nnc(Sc4ccc5ncccc5c4)n3n2)cn1 [SGX-523]
Drug metabolism (Aldehyde oxidase [1]): Metabolite_Detected

Cn1cc(-c2ccc3nnc(C(F)(F)c4ccc5ncccc5c4)n3n2)cn1 [JNJ-38877605]
Drug metabolism (Aldehyde oxidase [1]): Metabolite_Detected
